Reference: ChEMBL document CHEMBL5247575 (J Med Chem, 2018)
Converted amounts (≈) assume the structure as drawn.

How the values were obtained:
Type in all cases: functional
Pseudomonas aeruginosa [1] = test: Synergistic antibacterial activity against Pseudomonas aeruginosa CL232 assessed as meropenem MIC at 4 ug/ml by broth microdilution method; details: dose 4 µg/ml
Pseudomonas aeruginosa [2] = test: Synergistic antibacterial activity against Pseudomonas aeruginosa 839 assessed as meropenem MIC at 4 ug/ml by broth microdilution method; details: dose 4 µg/ml
Klebsiella pneumoniae [3] = test: Synergistic antibacterial activity against Klebsiella pneumoniae jefferson 1773 producing OXA-181 assessed as meropenem MIC at 4 ug/ml by broth microdilution method; details: dose 4 µg/ml
Escherichia coli [4] = test: Synergistic antibacterial activity against Escherichia coli DH10B transfected with pBC SK (-) KPC-3 assessed as meropenem MIC at 4 ug/ml by broth microdilution method; details: dose 4 µg/ml
Klebsiella pneumoniae [5] = test: Synergistic antibacterial activity against Klebsiella pneumoniae 761/1723 producing KPC-3 assessed as cefepime MIC at 4 ug/ml by broth microdilution method; details: dose 4 µg/ml
Outline: (§1)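 Broth microdilution per CLSI guidelines, using custom frozen panels. […] Each partner drug was also tested alone. MICs were run in triplicate and the modal value is reported.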

Escherichia coli [6] = test: Synergistic antibacterial activity against Escherichia coli DH10B transfected with pBC SK (-) OXA-48 assessed as meropenem MIC at 4 ug/ml by broth microdilution method; details: dose 4 µg/ml; outline: as §1
Escherichia coli [7] = test: Synergistic antibacterial activity against Escherichia coli DH10B transfected with pBC SK (-) KPC-2 assessed as meropenem MIC at 4 ug/ml by broth microdilution method; details: dose 4 µg/ml
Acinetobacter baumannii [8] = test: Synergistic antibacterial activity against Acinetobacter baumannii PR381 producing OXA-24/40 assessed as meropenem MIC at 4 ug/ml by broth microdilution method; details: dose 4 µg/ml
Escherichia coli [9] = test: Synergistic antibacterial activity against Escherichia coli DH10B assessed as cefepime MIC at 4 ug/ml by broth microdilution method; details: dose 4 µg/ml
Acinetobacter baumannii [10] = test: Synergistic antibacterial activity against Acinetobacter baumannii PR381 producing OXA-24/40 assessed as cefepime MIC at 4 ug/ml by broth microdilution method; details: dose 4 µg/ml
Escherichia coli [11] = test: Antibacterial activity against Escherichia coli DH10B by broth microdilution method
Acinetobacter baumannii [12] = test: Synergistic antibacterial activity against Acinetobacter baumannii PR420 producing OXA-23/24/40 assessed as cefepime MIC at 4 ug/ml by broth microdilution method; details: dose 4 µg/ml
Pseudomonas aeruginosa [13] = test: Antibacterial activity against Pseudomonas aeruginosa 839 by broth microdilution method
Klebsiella pneumoniae [14] = test: Synergistic antibacterial activity against Klebsiella pneumoniae 729/1679 producing KPC-3 assessed as cefepime MIC at 4 ug/ml by broth microdilution method; details: dose 4 µg/ml; outline: as §1
Escherichia coli [15] = test: Antibacterial activity against Escherichia coli DH10B transfected with pBC SK (-) PDC-3 by broth microdilution method
Klebsiella pneumoniae [16] = test: Synergistic antibacterial activity against Klebsiella pneumoniae 1315/2198 producing KPC-3 assessed as cefepime MIC at 4 ug/ml by broth microdilution method; details: dose 4 µg/ml; outline: as §1
Escherichia coli [17] = test: Synergistic antibacterial activity against Escherichia coli DH10B transfected with pBC SK (-) OXA-48 assessed as cefepime MIC at 4 ug/ml by broth microdilution method; details: dose 4 µg/ml; outline: as §1
Escherichia coli [18] = test: Synergistic antibacterial activity against Escherichia coli DH10B transfected with pBC SK (-) PDC-3 assessed as cefepime MIC at 4 ug/ml by broth microdilution method; details: dose 4 µg/ml; outline: as §1
Acinetobacter baumannii [19] = test: Synergistic antibacterial activity against Acinetobacter baumannii PR363 producing OXA-23 assessed as cefepime MIC at 4 ug/ml by broth microdilution method; details: dose 4 µg/ml
Klebsiella pneumoniae [20] = test: Synergistic antibacterial activity against Klebsiella pneumoniae 1398/2291 producing KPC-3 assessed as meropenem MIC at 4 ug/ml by broth microdilution method; details: dose 4 µg/ml; outline: as §1
Acinetobacter baumannii [21] = test: Synergistic antibacterial activity against Acinetobacter baumannii PR474 producing OXA-23/24/40 assessed as meropenem MIC at 4 ug/ml by broth microdilution method; details: dose 4 µg/ml
Pseudomonas aeruginosa [22] = test: Synergistic antibacterial activity against Pseudomonas aeruginosa 776 assessed as meropenem MIC at 4 ug/ml by broth microdilution method; details: dose 4 µg/ml
Acinetobacter baumannii [23] = test: Synergistic antibacterial activity against Acinetobacter baumannii PR363 producing OXA-23 assessed as cefepime MIC at 8 ug/ml by broth microdilution method; details: dose 8 µg/ml
Acinetobacter baumannii [24] = test: Synergistic antibacterial activity against Acinetobacter baumannii PR440 producing OXA-23/24/40 assessed as meropenem MIC at 8 ug/ml by broth microdilution method; details: dose 8 µg/ml
Klebsiella pneumoniae [25] = test: Synergistic antibacterial activity against Klebsiella pneumoniae 977/1916 producing KPC-3 assessed as cefepime MIC at 8 ug/ml by broth microdilution method; details: dose 8 µg/ml
Pseudomonas aeruginosa [26] = test: Synergistic antibacterial activity against Pseudomonas aeruginosa 715 assessed as meropenem MIC at 8 ug/ml by broth microdilution method; details: dose 8 µg/ml
Acinetobacter baumannii [27] = test: Synergistic antibacterial activity against Acinetobacter baumannii PR381 producing OXA-24/40 assessed as cefepime MIC at 8 ug/ml by broth microdilution method; details: dose 8 µg/ml
Klebsiella pneumoniae [28] = test: Synergistic antibacterial activity against Klebsiella pneumoniae 1398/2291 producing KPC-3 assessed as cefepime MIC at 8 ug/ml by broth microdilution method; details: dose 8 µg/ml; outline: as §1
Klebsiella pneumoniae [29] = test: Synergistic antibacterial activity against Klebsiella pneumoniae 11978 producing OXA-48 assessed as cefepime MIC at 8 ug/ml by broth microdilution method; details: dose 8 µg/ml; outline: as §1
Pseudomonas aeruginosa [30] = test: Synergistic antibacterial activity against Pseudomonas aeruginosa 839 assessed as cefepime MIC at 8 ug/ml by broth microdilution method; details: dose 8 µg/ml
Acinetobacter baumannii [31] = test: Synergistic antibacterial activity against Acinetobacter baumannii PR420 producing OXA-23/24/40 assessed as meropenem MIC at 8 ug/ml by broth microdilution method; details: dose 8 µg/ml
Klebsiella pneumoniae [32] = test: Synergistic antibacterial activity against Klebsiella pneumoniae jefferson 1775 producing OXA-48 assessed as meropenem MIC at 8 ug/ml by broth microdilution method; details: dose 8 µg/ml
Acinetobacter baumannii [33] = test: Synergistic antibacterial activity against Acinetobacter baumannii PR359 producing OXA-23 assessed as cefepime MIC at 8 ug/ml by broth microdilution method; details: dose 8 µg/ml
Escherichia coli [34] = test: Synergistic antibacterial activity against Escherichia coli DH10B transfected with pBR322-catI-KPC-2 assessed as meropenem MIC at 8 ug/ml by broth microdilution method; details: dose 8 µg/ml; outline: as §1
Klebsiella pneumoniae [35] = test: Synergistic antibacterial activity against Klebsiella pneumoniae 901/1860 producing KPC-3 assessed as meropenem MIC at 8 ug/ml by broth microdilution method; details: dose 8 µg/ml
Klebsiella pneumoniae [36] = test: Synergistic antibacterial activity against Klebsiella pneumoniae 1354/2241 producing KPC-3 assessed as cefepime MIC at 8 ug/ml by broth microdilution method; details: dose 8 µg/ml; outline: as §1
Klebsiella pneumoniae [37] = test: Synergistic antibacterial activity against Klebsiella pneumoniae jefferson 1773 producing OXA-181 assessed as cefepime MIC at 8 ug/ml by broth microdilution method; details: dose 8 µg/ml
Klebsiella pneumoniae [38] = test: Synergistic antibacterial activity against Klebsiella pneumoniae 972/1910 producing KPC-3 assessed as meropenem MIC at 8 ug/ml by broth microdilution method; details: dose 8 µg/ml
Klebsiella pneumoniae [39] = test: Synergistic antibacterial activity against Klebsiella pneumoniae NY BS producing OXA-232 assessed as meropenem MIC at 8 ug/ml by broth microdilution method; details: dose 8 µg/ml
Acinetobacter baumannii [40] = test: Synergistic antibacterial activity against Acinetobacter baumannii PR420 producing OXA-23/24/40 assessed as cefepime MIC at 8 ug/ml by broth microdilution method; details: dose 8 µg/ml

Row | SMILES | MIC (Pseudomonas aeruginosa [1]) [µg/mL] | MIC (Pseudomonas aeruginosa [2]) [µg/mL] | MIC (Klebsiella pneumoniae [3]) [µg/mL] | MIC (Escherichia coli [4]) [µg/mL] | MIC (Klebsiella pneumoniae [5]) [µg/mL] | MIC (Escherichia coli [6]) [µg/mL] | MIC (Escherichia coli [7]) [µg/mL] | MIC (Acinetobacter baumannii [8]) [µg/mL] | MIC (Escherichia coli [9]) [µg/mL] | MIC (Acinetobacter baumannii [10]) [µg/mL] | MIC (Escherichia coli [11]) [µg/mL] | MIC (Acinetobacter baumannii [12]) [µg/mL] | MIC (Pseudomonas aeruginosa [13]) [µg/mL] | MIC (Klebsiella pneumoniae [14]) [µg/mL] | MIC (Klebsiella pneumoniae [16]) [µg/mL] | MIC (Escherichia coli [17]) [µg/mL] | MIC (Escherichia coli [18]) [µg/mL] | MIC (Acinetobacter baumannii [19]) [µg/mL] | MIC (Klebsiella pneumoniae [20]) [µg/mL] | MIC (Acinetobacter baumannii [21]) [µg/mL] | further results
1 | NC(=O)[C@@H]1CC[C@@H]2CN1C(=O)N2OS(=O)(=O)[O-].[Na+] [AVIBACTAM SODIUM] | > 16 | 1 | 1 | ≤ 0.12 | ≤ 0.12 | ≤ 0.12 | ≤ 0.12 | > 16 | ≤ 0.12 | > 16 | 4 | > 16 | > 16 | 0.25 | ≤ 0.12 | ≤ 0.12 | ≤ 0.12 | > 16 | ≤ 0.12 | > 16 | MIC (Escherichia coli [15]): > 16 µg/mL
2 | O.O=C(NC1CCNCC1)[C@@H]1CC[C@@H]2CN1C(=O)N2OS(=O)(=O)O [RELEBACTAM] | > 16 | 1 | 16 | ≤ 0.12 | ≤ 0.12 | 0.25 | ≤ 0.12 | > 16 | ≤ 0.12 | > 16 | > 16 | > 16 | > 16 | 0.5 | 0.25 | ≤ 0.12 | ≤ 0.12 | 16 | ≤ 0.12 | > 16 | MIC (Escherichia coli [15]): > 16 µg/mL; MIC (Pseudomonas aeruginosa [22]): > 16 µg/mL
3 | O=C(NNC(=O)[C@@H]1CC[C@@H]2CN1C(=O)N2OS(=O)(=O)O)[C@@H]1CCCNC1 [ZIDEBACTAM] | > 16 | 0.5 | – | ≤ 0.12 | ≤ 0.12 | ≤ 0.12 | ≤ 0.12 | > 16 | ≤ 0.12 | 16 | – | > 16 | 8 (≈ 20.4 µM) | ≤ 0.12 | ≤ 0.12 | ≤ 0.12 | ≤ 0.12 | 8 | ≤ 0.12 | > 16 | MIC (Acinetobacter baumannii [23]): 8 µg/mL; MIC (Acinetobacter baumannii [24]): > 16 µg/mL; MIC (Klebsiella pneumoniae [25]): ≤ 0.12 µg/mL; MIC (Pseudomonas aeruginosa [26]): 8 µg/mL; MIC (Acinetobacter baumannii [27]): 16 µg/mL; MIC (Klebsiella pneumoniae [28]): ≤ 0.12 µg/mL; MIC (Klebsiella pneumoniae [29]): ≤ 0.12 µg/mL; MIC (Pseudomonas aeruginosa [30]): 0.5 µg/mL; MIC (Acinetobacter baumannii [31]): > 16 µg/mL; MIC (Klebsiella pneumoniae [32]): ≤ 0.12 µg/mL; MIC (Acinetobacter baumannii [33]): 16 µg/mL; MIC (Escherichia coli [34]): ≤ 0.12 µg/mL; MIC (Klebsiella pneumoniae [35]): ≤ 0.12 µg/mL; MIC (Klebsiella pneumoniae [36]): ≤ 0.12 µg/mL; MIC (Klebsiella pneumoniae [37]): ≤ 0.12 µg/mL; MIC (Klebsiella pneumoniae [38]): ≤ 0.12 µg/mL; MIC (Klebsiella pneumoniae [39]): ≤ 0.12 µg/mL; MIC (Pseudomonas aeruginosa [22]): 16 µg/mL; MIC (Acinetobacter baumannii [40]): > 16 µg/mL
